# Screens as filed in PubChem.
# Lmaj promast: Leishmania major promastigote growth inhibition; Leishmania major promastigotes, resazurin fluorescence viability; inhibition, % at 10 µM; hit rate 9% among 200,000; in the data active = inhibition above about 50%;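 note: promastigotes grown with compound for 44 hours at 28 °C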
# PMI act: activators of human phosphomannose isomerase; activation factor at 20 µM; P34949; purified human PMI, coupled resazurin fluorescence, 20 min; stronger effect = higher value; 1 = vehicle control, 0 substrate-free wells; hit rate 0.005% among 190,000; AID 1214;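 active = activation factor of 2 or more at 20 µM, relative to plate controls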
# Target sequence (P34949 whole entry, looked up): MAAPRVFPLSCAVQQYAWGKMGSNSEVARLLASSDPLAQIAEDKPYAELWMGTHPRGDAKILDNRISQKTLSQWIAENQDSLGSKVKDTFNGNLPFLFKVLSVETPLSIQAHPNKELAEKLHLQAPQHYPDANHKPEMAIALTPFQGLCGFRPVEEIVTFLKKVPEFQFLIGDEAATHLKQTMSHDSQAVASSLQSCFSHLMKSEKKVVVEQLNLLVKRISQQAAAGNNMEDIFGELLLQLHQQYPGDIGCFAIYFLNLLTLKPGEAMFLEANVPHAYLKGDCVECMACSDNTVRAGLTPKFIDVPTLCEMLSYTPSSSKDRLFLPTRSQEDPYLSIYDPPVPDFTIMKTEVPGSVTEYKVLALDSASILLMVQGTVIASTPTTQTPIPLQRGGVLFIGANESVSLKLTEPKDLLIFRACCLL
# HCT116 PTEN-null: suppresses growth of cells with PTEN deletion. viability, % at 10 µM. AID 827. HCT116 PTEN-null viability, CellTiter-Glo, 60 h; stronger effect = lower value. hit rate 1.2% among 140,000;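 active = viability at or below a set limit, 4 SD under the median of all tested compounds, cut at about 3.7% in these data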;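 note: PTEN knockout HCT116 line with beta catenin targeted HCT116 as companion control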
# PMI act satM6P: PMI (human) activation, high substrate; coupled PMI enzyme assay, resazurin fluorescence, 20 min; stronger effect = higher value; 1 = untreated enzyme, 0 = substrate-free blank; P34949; hit rate 0.34% among 190,000; activation factor at 20 µM;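 active = activation factor of 2 or more at 20 µM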
#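 Technique: Diaphorase-driven resazurin-to-resorufin fluorescence, excitation 544, emission 590 nm | Assay system: Human PMI in coupled enzyme assay | Times: Enzyme reaction with compound 20 min at room temperature | Medium: HEPES-buffered pH 7.4 with magnesium and detergent | Reagent: Mannose-6-phosphate 1.0 mM (near-saturating) plus 0.22 mM NADP+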
# HCT116 bCat-KO: beta-catenin-lacking colon tumor cell growth suppression | HCT116 beta-catenin knockout viability, CellTiter-Glo, 60 h; stronger effect = lower value | viability, % at 10 µM | hit rate 1.5% among 140,000;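 active = viability at or under a set limit, the compound median less 4 SD, cut at about 6% in these data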;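 note: 0% = Hyamine 1622 control at 20 µM and 100% = untreated cell control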
# * = called active by the depositor; / = not tested or not shown. The list is not random: actives were taken first. Their share in the collection is about 9.6%.
SMILES,Lmaj promast,PMI act,HCT116 PTEN-null,PMI act satM6P,HCT116 bCat-KO
CCCN1CCCc2cc(CN)ccc21,100.0*,0.5,14.4,0.5,13.7
CCCC(=O)OCC(=O)NCc1ccc(Cl)cc1,-15.1,1,/,1,/
CC1CC(C)CN(c2cc(=O)n(Cc3ccc(F)cc3)c(=O)[nH]2)C1 (stereo not given),9.6,0.8,89.4,0.9,96.4
COc1ccccc1CN(Cc1cc2cc(C)cc(C)c2[nH]c1=O)Cc1nnnn1CC1CCCO1 (stereo not given),55.9*,1,8.0,0.9,41.6
Cc1ccc(Cl)c(OCCN2CCCC(C)C2)c1 (stereo not given),91.0*,1,79.7,1.1,83.4
O=C(Nc1cccc(S(=O)(=O)N2CCOCC2)c1)c1cn(-c2ccccc2)nc1-c1ccccc1,43.6,0.8,71.0,0.8,80.3
COc1ccc(C2C(C(=O)Nc3ccc4c(c3)OCCO4)c3ccccc3C(=O)N2C)cc1 (stereo not given),-1.2,1,93.8,1.1,89.3
O=C(COC(=O)/C=C/c1ccco1)NCc1ccc2c(c1)OCO2,-5.9,1.1,/,1.1,/
Cc1ccccc1OCC(=O)N/N=C/c1cccc(Oc2ccc([N+](=O)[O-])cc2[N+](=O)[O-])c1,74.0*,0.9,12.6,0.9,18.9
CCCNC1=C(C)C(=O)CC1,-3.2,1.1,85.4,1.1,85.4
CCOC(=O)C(=CNc1ccc2c(c1)nnn2-c1ccc(Cl)cc1)C(=O)OCC,-0.9,1.1,81.4,1.1,100.4
O=C(Nc1ccccc1Cl)O/N=C/c1ccncc1,-3.4,/,/,/,/
COc1cc(C(=O)Nc2cccc(-c3nc4cc(C)cc(C)c4o3)c2)cc(OC)c1OC,-0.7,0.9,89.7,0.9,98.1
Cc1cc(NCCCn2ccnc2)n2nc(C)c(-c3ccc(Cl)cc3)c2n1,98.1*,0.9,3.9,1,5.5*
Cc1ccc(N2CCN(/N=C/c3ccccc3)CC2)cc1,-0.9,1,/,1,/
COc1ccccc1/C=C(/C(=O)OCC(=O)NCc1ccccc1)c1ccccc1,62.0*,0.9,85.8,0.8,80.9
CN1CCN(c2ccccc2NC(=O)COc2ccc(Br)cc2)CC1,74.4*,1,/,1,90.5
COc1ccc(-c2cc(C(F)F)n3ncc(C(=O)Nc4cccc(S(=O)(=O)N5CCOCC5)c4)c3n2)cc1,65.2*,1,/,1,/
COc1ccc(OCC(O)Cn2c(=N)n(CCN3CCCCC3)c3ccccc32)cc1 (stereo not given),100.1*,1.1,25.7,1.1,25.6
O=C(Cn1ncc(Cl)c(Cl)c1=O)N1CCN(Cc2ccccc2)CC1,39.7,1.3,/,1.2,/
CCOC(=O)CC(=O)Nc1ccc(C)cc1,-3.1,1,101.6,1,89.1
CCOC(=O)C1(Cc2cccc(Cl)c2)CCCN(C2CCN(C(C)=O)CC2)C1 (stereo not given),83.2*,1.1,/,1.1,/
COc1cc(NC(=O)c2ccc([N+](=O)[O-])o2)ccc1NC(=O)c1cccs1,100.0*,1.1,/,1,/
COc1ccccc1C(=O)ON=C1c2ccccc2-c2ccccc21,50.8*,0.7,90.3,0.8,98.6
CC1=CC(C)(C)Nc2ccc(OC(=O)CCN3C(=O)c4ccccc4C3=O)cc21,78.7*,0.8,1.5*,0.8,1.2*
SMILES,Lmaj promast,PMI act,HCT116 PTEN-null,PMI act satM6P,HCT116 bCat-KO
C/C(=N\Nc1nc2c(s1)CCCC2)c1ccccc1,51.7*,1.5,77.4,1.8,74.3
CN1CCC(N(C)C(=S)Nc2ccc(SC(F)F)cc2)CC1,76.1*,1,88.7,1.1,95.6
COC(=O)c1sc(NC(=O)/C=C/c2ccc(C)o2)nc1C,-2.6,1.1,89.6,1,90.7
Cc1ccc(C(=O)N2CCN3C(=O)c4ccccc4C23c2ccccc2)cc1 (stereo not given),53.6*,1,/,1,/
CC(C)CCN1CCN(Cc2cnc(-c3ccccc3)s2)CC1CCO (stereo not given),88.0*,1,/,0.9,/
Cc1cc(CNC(=O)c2ccc3c(c2)OCO3)c2ccccc2n1,13.1,1.3,/,1.3,/
CCOc1ccc(Oc2c(C)oc3cc(O)ccc3c2=O)cc1,0.1,0.9,/,1,/
COCC(C)n1c(SCC(=O)NCCC2=CCCCC2)nc2ccccc2c1=O (stereo not given),92.5*,1,65.1,1,60.7
O=C(NC(Cc1c[nH]c2ccccc12)C(=O)Nc1ccc(OC(F)(F)F)cc1)c1cccs1 (stereo not given),16.4,0.7,41.4,0.9,50.0
Cc1cc(OCc2ccc(C(=O)NN=C3CCCC3)cc2)ccc1Cl,-6.1,1.1,81.9,1.1,81.3
COc1cc(CNCCc2ccccc2)ccc1OCC(N)=O,-2.3,0.9,97.8,0.9,94.7
S=C(Nc1ccccc1)N1CCN(C2CCCCC2)CC1,88.3*,0.9,100.1,0.9,86.6
COc1ccc(C(=O)CSc2nnc(CN3CCCCC3)n2-c2ccc(F)cc2)cc1OC,90.1*,0.9,98.8,0.9,90.2
CC1CC(N(C(=O)c2ccco2)c2ccccc2)c2ccccc2N1C(=O)c1ccco1 (stereo not given),61.5*,0.9,82.0,1,80.0
Cc1nn(-c2ccccc2)c(/N=C/c2ccc(O)cc2)c1-c1ccccc1,52.4*,1,97.3,1.1,90.9
COC(=O)c1c(C(=O)OC)n(CCCN)c2ccc(C)cc12,58.5*,1,77.2,0.9,73.2
CC(=O)OCC(=O)NCC(=O)c1c[nH]c2ccccc12,-4.2,1.1,98.0,1,91.7
CCOC(=O)N1CCN(C(=O)CSCc2ccc(Cl)cc2)CC1,-4.3,1.1,92.7,1.1,96.0
C/C(=N\O)C(C)NC(=O)c1ccccc1 (stereo not given),-6.2,0.9,94.1,1,91.0
O=C(NC1CCCC1)C(c1ccc(Cl)cc1)N(Cc1ccc(F)cc1)C(=O)CCl (stereo not given),100.4*,1.1,91.2,0.9,91.5
C[n+]1c2n(c3ccccc31)N=C(c1cc(C(C)(C)C)c(O)c(C(C)(C)C)c1)CS2,100.0*,1,/,1,/
CSCCC(NC(=O)c1ccc([N+](=O)[O-])cc1Cl)C(=O)OCC(=O)NC1CCCC(C)C1C (stereo not given),59.7*,1,96.4,0.9,95.6
Cc1ccc(O)c(C(=O)c2cnc3c(c2)c(-c2ccc(F)cc2)c(C#N)c(=O)n3C)c1,52.3*,1,/,0.9,/
CN(C)C(CNC(=O)c1cccnc1Sc1ccccc1)c1ccco1 (stereo not given),0.1,1,94.1,1,88.3
CCOC(=O)c1ccc(NC(=O)Cc2coc3cc4c(cc23)CCC4)cc1,91.6*,0.8,80.7,0.8,83.7
SMILES,Lmaj promast,PMI act,HCT116 PTEN-null,PMI act satM6P,HCT116 bCat-KO
COc1ccccc1NS(=O)(=O)c1cc(NC(=O)c2sccc2C)ccc1N1CCCC1,63.6*,0.7,/,0.7,/
CCCCOC(=O)/C=C/c1ccc(OC(=O)OC)c(OC(=O)OC)c1,-5.5,1,93.9,1.1,87.5
CC(C)OC(=O)/C(=C/c1ccc2c(c1)c1ccccc1n2C)NC(=O)c1ccccc1,40.3,0.8,72.6,0.9,84.4
O=C(O)c1ccccc1NS(=O)(=O)c1cccc2cccnc12,-1.4,0.9,99.3,1,100.6
Cc1cc(Cl)ccc1NC(=O)CSc1nnc(Cc2cccs2)n1Cc1ccco1,86.5*,1,79.2,1,77.9
CN(C)S(=O)(=O)c1ccc(N2CCCC2)c(C(=O)N2CCN(c3ccc([N+](=O)[O-])cc3)CC2)c1,26.4,0.9,/,0.9,/
